Sampled rows, rich in hits. Any-hit rate of the full collection: about 1.8%.
LMPTP inh: blocks human LMPTP phosphatase; P24666; recombinant LMPTP-A, OMFP fluorogenic substrate, fluorescence intensity; inhibition, % at 20 µM; AID 651560; hit rate 0.22% among 360,000;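 active = compounds that cut the enzyme signal by at least half of the control window in the single-dose screen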
Target sequence (P24666 whole entry, looked up): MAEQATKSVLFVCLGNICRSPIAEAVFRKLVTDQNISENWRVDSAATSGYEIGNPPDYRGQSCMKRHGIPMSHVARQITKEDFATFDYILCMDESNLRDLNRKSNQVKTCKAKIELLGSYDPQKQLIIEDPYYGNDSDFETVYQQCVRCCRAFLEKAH
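material = LMPTP-A | quantity = 0.625 nM enzyme | reagent = OMFP substrate, 400 µM final | buffer or medium = Bis-Tris pH 6.0, DTT, detergent | detection = endpoint fluorescence intensity from OMFP dephosphorylation | dosing = single 20 µM dose | read-out basis = % inhibition relative to no-enzyme and uninhibited control wells | control set = no-enzyme and uninhibited controls | timing = 50 min at room temperature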
Scp-1 inhibitor: inhibitors of human Scp-1 phosphatase | AID 493091 | inhibition, % at 20 µM | hit rate 0.88% among 340,000 | Recombinant Scp1, phosphopeptide, malachite green phosphate absorbance;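 active = inhibition above about 50% at 20 µM, limit read from the data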
Target sequence (Q9GZU7 76-261 limits assumed): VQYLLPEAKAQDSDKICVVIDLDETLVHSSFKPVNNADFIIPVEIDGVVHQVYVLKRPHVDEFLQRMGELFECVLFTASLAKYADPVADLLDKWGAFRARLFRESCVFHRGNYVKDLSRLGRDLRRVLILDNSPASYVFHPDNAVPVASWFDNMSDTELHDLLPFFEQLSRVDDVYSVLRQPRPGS
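Test system – truncated SCP-1 phosphatase (76-261aa) · Reagent – Phosphorylated 17-residue peptide substrate · Incubation – 45 min room-temperature reaction, 5 min colour, 30 min stabiliser · Detection – colorimetric phosphate reagent with accelerator and stabiliser, absorbance at 630 nm · Measure – % inhibition at 20 µM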
SUMO1-SIM PPI: alters human SUMO1 binding to SIM partners; hit rate 0.33% among 360,000; AID 602429; inhibition, % at 20 µM; SUMO1 binding to a labelled peptide, TR-FRET, 1 h; P63165; in the data active = inhibition above about 37%
Target sequence (P63165 whole entry, looked up): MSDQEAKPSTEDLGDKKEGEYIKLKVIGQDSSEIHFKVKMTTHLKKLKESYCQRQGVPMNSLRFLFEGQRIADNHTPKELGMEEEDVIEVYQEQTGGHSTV
DNMT1 inh: DNMT1 (human) enzyme inhibition; DNMT1 molecular beacon, Hinp1I cleavage, fluorescence; hit rate 0.83% among 360,000; AID 588458; P26358; inhibition (reported as % activation of signal), % at 10 µM; in the data active = inhibition above about 50%
STEP inh: STEP (human) phosphatase inhibition | P54829 | recombinant STEP, OMFP fluorogenic substrate, fluorescence | inhibition, % at 20 µM | hit rate 0.25% among 360,000;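 active = inhibition at 20 µM, scaled per plate between control wells, above about 37%, limit read from the data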
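material = STEP tyrosine phosphatase | reagent = fluorogenic phosphatase substrate OMFP at 25 µM final | doses = single compound dose of 20 µM, 1% DMSO final | schedule = 20 min reaction, room temperature, in the dark | measured by = fluorescence, 480/540 nm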
Scp1 confirm: Scp-1 (human) inhibition, single-dose confirmed; shares compounds with Scp-1 inhibitor; recombinant SCP-1 catalytic domain, phosphate release, malachite green absorbance; inhibition, % at 20 µM; hit rate 61% among 2,500
MG interference: counter-screen for Scp-1 inhibitors: colorimetric interference. shares compounds with Scp-1 inhibitor. Colorimetric interference counterscreen, malachite green absorbance 630 nm. apparent inhibition (interference), % at 20 µM. 2,500 tested, under 10 active. AID 540313;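 also: compounds added after enzyme reaction finished so only phosphate colour detection is probed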
Scp-1 Tm shift: binds human Scp-1, shifting its melting temperature; shares compounds with Scp-1 inhibitor; Recombinant SCP1, Sypro Orange thermal shift Tm; thermal shift relative to vanadate control, % at 40 µM; hit rate 25% among 1,500; AID 540329;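 active = substances whose mean melting-temperature shift, as a percentage of the reference inhibitor's shift, reaches about 5.3%, limit read from the data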
Of the large screens only hits and unclear results are named; the others gave an inactive call (follow-up assays come after a bar, where shown).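 The calls were made as follows, unless noted: active = inhibition of at least 30% at 20 µM; inactive = the rest.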

CC(C)CNc1c2c(nc3ccccc13)CCC2	SUMO1-SIM PPI 39
Cc1ccc(OCCOc2cccc(C=C3C(=O)NC(=O)NC3=O)c2)c(C)c1	DNMT1 inh 52
CN1C(=O)CCC2(C)C1=CCC1C2CCC2(C)C1CCC2(C)O (centres undefined)	none
Nc1ccnn1C1CCNCC1	none
CCOC(C(=O)OCCC[N+](C)(CC)CC)(c1ccccc1)c1ccccc1	none
Cc1ccc(N2C(=O)NC(=O)/C(=C/c3ccc(-c4ccc(C(=O)O)c(Cl)c4)o3)C2=O)cc1	Scp-1 inhibitor 58 | Scp1 confirm 55 | MG interference inactive | Scp-1 Tm shift inactive
O=C(O)Cn1cc(C=C2C(=O)NC(=O)NC2=O)c2ccccc21	none
CN1CCC(n2nccc2N)CC1	SUMO1-SIM PPI 43
O=C1CC=C2C3CC4N(CCC45c4cc(O)c(O)cc4N1C25)CC3=CCBr (centres undefined)	LMPTP inh 77, SUMO1-SIM PPI 111, DNMT1 inh 91, STEP inh 84
c1ccc(CNc2c3c(nc4ccccc24)CCC3)cc1	none
Cc1c(P(=S)(c2ccccc2)c2ccccc2)[n+]2ccccc2n1C	Scp-1 inhibitor 68 | Scp1 confirm inactive | MG interference inactive
O=C1C2CCN(CC2)C12CC2c1ccc(C(F)(F)F)cc1 (centres undefined)	none
Cc1cc(/C=C2\C(=O)NC(=O)N(Cc3ccccc3Cl)C2=O)c(C)n1-c1ccc(C(=O)O)cc1	Scp-1 inhibitor 66, DNMT1 inh 71 | Scp1 confirm 67 | MG interference inactive | Scp-1 Tm shift inactive
CC/C(CC(c1ccccc1)c1c(O)c2ccccc2oc1=O)=N\NC(N)=S (centres undefined)	Scp-1 inhibitor 56 | Scp1 confirm 46 | MG interference inactive | Scp-1 Tm shift inactive
O=C(O)C(Br)CBr (centres undefined)	none
Cn1cc[n+](C)c1P(=S)(c1ccccc1)c1ccccc1	none
C=Cc1cc(OC)c2c(c1)c(=O)oc1c2cc(OC)c2c(O)ccc(C3OC(C)C(O)C(C)(O)C3O)c21 (centres undefined)	Scp-1 inhibitor 81, SUMO1-SIM PPI 48, DNMT1 inh 62
NC(N)=N/N=C/c1ccc(N(c2ccccc2)c2ccccc2)cc1	SUMO1-SIM PPI 100
Cc1nc2c(=O)n(C)c(=O)nc-2n(C)n1	LMPTP inh 73, DNMT1 inh 128, STEP inh 79
C=C1C(=O)[C@@]23C[C@H]4[C@@H]5[C@@]6(C)CCC[C@@]57[C@@H]2[C@@H](O)[C@@H]1C[C@H]3[C@H]7N4C6	none
COc1ccc(-c2ccc3c(c2)CN(C(=O)C(C)(C)C)Cc2cnnn2-3)cc1	none (no result: Scp-1 inhibitor)
CCOc1ccc(N=C2SCCCN2C)cc1	Scp-1 inhibitor 103 | Scp1 confirm 86 | MG interference inactive | Scp-1 Tm shift inactive
O=c1c2ccccc2[se]n1-c1ccccc1	Scp-1 inhibitor 101
O=C1NC(=S)NC(=O)C1=Cc1ccc(OCC(=O)N2CCCC2)cc1	Scp-1 inhibitor 51 | Scp1 confirm 51 | MG interference inactive | Scp-1 Tm shift inactive
CC[N+](C)(CC)CCCOC(=O)C(O)(c1ccccc1)C1CCCCC1 (centres undefined)	Scp-1 inhibitor 102 | Scp1 confirm 79 | MG interference inactive | Scp-1 Tm shift inactive
Cc1cc(/C=C2\C(=O)NC(=O)N(c3cccc(F)c3)C2=O)c(C)n1-c1ccc(C(=O)O)c(Cl)c1	Scp-1 inhibitor 51, DNMT1 inh 60 | Scp1 confirm 58 | MG interference inactive | Scp-1 Tm shift inactive
O=C1NCN(c2ccccc2)C12CCN(C(c1ccccc1)c1nnnn1Cc1ccccc1)CC2 (centres undefined)	none (no result: Scp-1 inhibitor)
CN(C)c1ccc(/C=C2\C(=O)NC(=O)N(Cc3ccc(F)cc3)C2=O)cc1	none
CC(N)Cc1c[nH]c2ccc(OCc3cccs3)cc12 (centres undefined)	none
COC(=O)C1=C(c2ccc(OCc3ccccc3)cc2)C[C@@H]2CC[C@H]1N2C(=O)NCc1ccc([N+](=O)[O-])cc1	Scp-1 inhibitor 68 | Scp1 confirm inactive | MG interference inactive
COC(=O)C1=C(c2ccc(F)cc2F)C[C@@H]2CC[C@H]1N2C(=O)NCc1ccc(C(F)(F)F)cc1	none
O=C1NC(=O)C(=Cc2cccc(OCCOc3ccccc3)c2)C(=O)N1	none
CCOC(=O)[C@]1(C#N)[C@@H]2C=CC(C(C)=O)=CN2[C@@H](C(N)=O)[C@@H]1c1ccsc1	SUMO1-SIM PPI 67
CN(C)C1C(=O)C(C(N)=O)=C(O)C2(O)C(=O)C3=C(O)c4c(O)cccc4C(C)(O)C3C(O)C12 (centres undefined)	LMPTP inh 52, DNMT1 inh 53
CCn1nc(-c2ccccc2)nc2c(=O)n(C)c(=O)nc1-2	none
COc1ccc(P2(=O)Nc3ccccc3N2)cc1	Scp-1 inhibitor 55
CC(C)OCCCNC(=O)c1c(N)n(Cc2cccs2)c2nc3ccccc3nc12	none
O=C1CC=C2C3CC4N(CCC45c4ccccc4N1C25)CC3=CCO (centres undefined)	none
CC(C)CNC(=O)c1c(N)n(Cc2ccc3c(c2)OCO3)c2nc3ccccc3nc12	SUMO1-SIM PPI 46
C[C@]12CC[C@H](N)CC1=CCC1C2CC[C@@]2(C)C1CC[C@@H]2O (some centres undefined)	none
CCOC(=O)c1c(NS(=O)(=O)c2ccccc2)n(CCCOC)c2nc3ccccc3nc12	SUMO1-SIM PPI 43
C=CC[N+]1(C)CC[C@]23c4c5ccc(O)c4O[C@H]2C(=O)CC[C@@]3(O)[C@H]1C5 (some centres undefined)	Scp-1 inhibitor 98 | Scp1 confirm 93 | MG interference inactive | Scp-1 Tm shift inactive
C[C@]12CC[C@H](OC(=O)CCC(=O)O)CC1=CCC1C2CC[C@@]2(C)C1CC[C@@H]2OC(=O)CCC(=O)O (some centres undefined)	none
CC(C)(C)C(=O)N1Cc2cc(N3CCCCC3)ccc2-n2nncc2C1	none (no result: Scp-1 inhibitor)
Cc1cccc(N2C(=O)/C(=C/c3ccc(CN(CCC#N)S(C)(=O)=O)o3)C(=O)NC2=S)c1	DNMT1 inh 58
Cc1cccc(C)c1-n1nnnc1C(CCc1ccccc1)N1CCC2(CC1)C(=O)NCN2c1ccccc1 (centres undefined)	none (no result: Scp-1 inhibitor)
